Data on 15 compounds can be found in ChEMBL document CHEMBL1153797, “Prenylxanthones and a bicyclo[3.3.1]nona-2,6-diene derivative from the fungus Emericella rugulosa” (J Nat Prod, 2009).

The subject of one test is KB. Briefly: Cytotoxicity against human KB cells by SRB assay. The test is classed as functional, cell-based. The method, boiled down:
(§1)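 Human cell lines were epidermoid carcinoma KB, breast cancer BC1 and small-cell lung cancer NCI-H187. Cytotoxicity was read by the Skehan colorimetric method, and IC50 was reported in µg/mL. Ellipticine served as the reference substance.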

The nature of test [1]: Cytotoxicity against human BC1 cells by SRB assay. The test is classed as functional, cell-based. The method, boiled down: as §1
In test [2] the test system is Mycobacterium tuberculosis. Briefly: Antimycobacterial activity against Mycobacterium tuberculosis H37Ra by microplate Alamar blue assay. The test is classed as functional. In a few lines:
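M. tuberculosis H37Ra tested by microplate Alamar Blue assay. Activity reported as MIC. Isoniazid and kanamycin sulfate were run as reference drugs.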
In general terms: Alamar Blue is a resazurin reagent that responds to reducing activity.

The next test relates to Plasmodium falciparum. Briefly: Antimalarial activity against multidrug-resistant Plasmodium falciparum K1 assessed as inhibition of [3H]hypoxanthine uptake by microculture radioisotope technique. The test is classed as functional, organism-based. In a few lines:
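In vitro culture of multidrug-resistant P. falciparum K1 parasites (Trager–Jensen method). Growth measured by [3H]-hypoxanthine uptake in a microculture radioisotope format. IC50 taken as the concentration giving 50% reduction in parasite growth. Artemisinin served as the reference standard.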

In the next test the test system is NCI-H187. Briefly: Cytotoxicity against human NCI-H187 cells by SRB assay. The test is classed as functional, cell-based. The method, boiled down:
as §1
On the technique in general: The SRB assay estimates cell density from bound dye.

Where [3] appears, read: Plasmodium falciparum, K1, read-out: IC50.
Where [4] appears, read: Homo sapiens, BC1, read-out: IC50.
Setting [5] is: Homo sapiens, NCI-H187, read-out: IC50.

Converted amounts (≈) assume the structure as drawn. The source made the active and inactive calls. The calls are words filed in the database; no cut-off is given here.

Turning to `C=C(C)[C@H]1COc2c(C)cc3oc4c([C@@H](OC)[C@@H]5OC5(C)C)ccc(O)c4c(=O)c3c2[C@@H]1OC(C)=O`, the concentration for half-maximal inhibition (IC50) result (with KB (kb); in test [1] (bc1); in the test on Plasmodium falciparum; in the test on NCI-H187 (nci-h187)) was “Not Active” in each case. Moreover, the MIC – broadly, the least concentration at which growth counts as inhibited – in test [2] is “inactive”.
Take `C=C(C)[C@H]1COc2c(C)cc3oc4c([C@H](OC)[C@@H]5OC5(C)C)ccc(O)c4c(=O)c3c2[C@@H]1O`: the IC50 entry (in the test with KB (kb); in test [1] (bc1); with Plasmodium falciparum; in the test on NCI-H187 (nci-h187)) was “Not Active” in each case. The MIC entry in test [2] was “inactive”.
`C[C@@H]1CC[C@H]2[C@@H](C)C(=O)O[C@@H]3O[C@@]4(C)CC[C@@H]1[C@]32OO4` [ARTEMISININ]: in the test on Plasmodium falciparum (setting [3]), the half-maximal inhibitory concentration (IC50) – broadly, the concentration at which inhibition is half-maximal – was found to be 0.001 µg/mL (≈ 0.00354 µM).
Turning to `Cc1c2ccncc2c(C)c2c1[nH]c1ccccc12` [ELLIPTECINE], the IC50 in test [1] (setting [4]) worked out at 0.32 µg/mL (≈ 1.3 µM); in the test on NCI-H187 (setting [5]) it was 0.26 µg/mL (≈ 1.06 µM).
In test [2], `NNC(=O)c1ccncc1` [ISONIAZID] registered an MIC of 0.04 µg/mL (≈ 0.292 µM).
Still for that read-out and setting: in the case of `NC[C@H]1O[C@H](O[C@H]2[C@H](O)[C@@H](O[C@H]3O[C@H](CO)[C@@H](O)[C@H](N)[C@H]3O)[C@H](N)C[C@@H]2N)[C@H](O)[C@@H](O)[C@@H]1O.O=S(=O)(O)O` [KANAMYCIN SULFATE] it was 2 µg/mL.
Turning to `C=C(C(=O)CC)[C@H]1[C@@]2(C)C=C(C)C[C@]1(C)C=C(C)[C@@H]2/C(C)=C\[C@@H]1C=CC(=O)C1` [RUGULOSONE], the IC50 in the test with KB (Homo sapiens, KB, read-out: IC50) came to 2.6 µg/mL (≈ 6.87 µM); in test [1] (setting [4]) it was 1.3 µg/mL (≈ 3.43 µM); in the test on Plasmodium falciparum (setting [3]) it was 1.9 µg/mL (≈ 5.02 µM); in the test with NCI-H187 (setting [5]) it was 1.3 µg/mL (≈ 3.43 µM). Besides, in test [2], the MIC stood at 12.5 µg/mL (≈ 33 µM).
Consider `C=C(C)[C@H]1COc2c(C)cc3oc4c(CC(C)(C)C=O)ccc(O)c4c(=O)c3c2[C@@H]1O` [RUGULOXANTHONE A], for which the IC50 entry (with KB (kb); in test [1] (bc1); in the test with Plasmodium falciparum; with NCI-H187 (nci-h187)) was “Not Active” in each case. Besides, the MIC result in test [2] was “inactive”.
On to `C=C(C)[C@H]1COc2c(C)cc3oc4c(CC(=O)C(C)C)ccc(O)c4c(=O)c3c2[C@@H]1O` [RUGULOXANTHONE B], for which the IC50 result (in the test with KB (kb); in test [1] (bc1); in the test with Plasmodium falciparum; in the test with NCI-H187 (nci-h187)) was “Not Active” throughout. In addition, the MIC result in test [2] is “inactive”.
In the case of `C=C(C)[C@H](O)Cc1ccc(O)c2c(=O)c3c4c(c(C)cc3oc12)OC[C@H](C(=C)C)[C@H]4O` [RUGULOXANTHONE C], the IC50 entry (with KB (kb); in test [1] (bc1); with Plasmodium falciparum; in the test with NCI-H187 (nci-h187)) was “Not Active” each time. Also, the MIC entry in test [2] is “inactive”.
`C=C(C)[C@H]1COc2c(C)cc3oc4c(CC=C(C)C)ccc(O)c4c(=O)c3c2[C@@H]1O` [SHAMIXANTHONE]: the half-inhibitory concentration (IC50) entry (in the test on KB (kb); in test [1] (bc1); in the test with Plasmodium falciparum; in the test on NCI-H187 (nci-h187)) was “Not Active” in each case. Moreover, the MIC entry in test [2] is “inactive”.
On to `C=C(C)[C@H]1COc2c(C)cc3oc4c(C[C@H](O)C(C)(C)OCC)ccc(O)c4c(=O)c3c2[C@@H]1O` [TAJIXANTHONE ETHANOATE], for which the IC50 result (with KB (kb); in test [1] (bc1); in the test on Plasmodium falciparum; with NCI-H187 (nci-h187)) was “Not Active” throughout. Moreover, the MIC result in test [2] was “inactive”.
`C=C(C)[C@H]1COc2c(C)cc3oc4c(C[C@H](O)C(C)(C)O)ccc(O)c4c(=O)c3c2[C@@H]1O.O` [TAJIXANTHONE HYDRATE]: the IC50 result (with KB (kb); in test [1] (bc1); in the test with Plasmodium falciparum; in the test on NCI-H187 (nci-h187)) was “Not Active” throughout. Also, the MIC result in test [2] is “inactive”.
On to `C=C(C)[C@H]1COc2c(C)cc3oc4c(C[C@H](O)C(C)(C)OC)ccc(O)c4c(=O)c3c2[C@@H]1O` [TAJIXANTHONE METHANOATE], for which the IC50 entry (with KB (kb); in test [1] (bc1); in the test on Plasmodium falciparum; in the test on NCI-H187 (nci-h187)) was “Not Active” each time. For the same compound, the MIC entry in test [2] was “inactive”.
In the case of `C=C(C)[C@@H]1COc2c(C)cc3oc4c(C[C@@H]5OC5(C)C)ccc(O)c4c(=O)c3c2[C@H]1O` [TAJIXANTHONE], the IC50 entry (in the test on KB (kb); in test [1] (bc1); in the test with Plasmodium falciparum; in the test with NCI-H187 (nci-h187)) was “Not Active” throughout. Further, in test [2], the MIC result is “inactive”.
